Data: ChEMBL document CHEMBL3352666, “Human Toll-like receptor 8-selective agonistic activities in 1-alkyl-1H-benzimidazol-2-amines” (J Med Chem, 2014)
Calls of active or inactive are those of the source. The rule behind the calls is not given here.

How the values were obtained:
Type in all cases: cell-based
[1] = target: Toll-like receptor 4 (Homo sapiens) (UniProt O00206); test: Agonist activity at human TLR4 stably expressed in HEK293 cells co-expressing secreted alkaline phosphatase assessed as NF-kappaB induction by liquid handler-assisted reporter gene assay
Toll-like receptor 4 (Homo sapiens), sequence (O00206 whole entry): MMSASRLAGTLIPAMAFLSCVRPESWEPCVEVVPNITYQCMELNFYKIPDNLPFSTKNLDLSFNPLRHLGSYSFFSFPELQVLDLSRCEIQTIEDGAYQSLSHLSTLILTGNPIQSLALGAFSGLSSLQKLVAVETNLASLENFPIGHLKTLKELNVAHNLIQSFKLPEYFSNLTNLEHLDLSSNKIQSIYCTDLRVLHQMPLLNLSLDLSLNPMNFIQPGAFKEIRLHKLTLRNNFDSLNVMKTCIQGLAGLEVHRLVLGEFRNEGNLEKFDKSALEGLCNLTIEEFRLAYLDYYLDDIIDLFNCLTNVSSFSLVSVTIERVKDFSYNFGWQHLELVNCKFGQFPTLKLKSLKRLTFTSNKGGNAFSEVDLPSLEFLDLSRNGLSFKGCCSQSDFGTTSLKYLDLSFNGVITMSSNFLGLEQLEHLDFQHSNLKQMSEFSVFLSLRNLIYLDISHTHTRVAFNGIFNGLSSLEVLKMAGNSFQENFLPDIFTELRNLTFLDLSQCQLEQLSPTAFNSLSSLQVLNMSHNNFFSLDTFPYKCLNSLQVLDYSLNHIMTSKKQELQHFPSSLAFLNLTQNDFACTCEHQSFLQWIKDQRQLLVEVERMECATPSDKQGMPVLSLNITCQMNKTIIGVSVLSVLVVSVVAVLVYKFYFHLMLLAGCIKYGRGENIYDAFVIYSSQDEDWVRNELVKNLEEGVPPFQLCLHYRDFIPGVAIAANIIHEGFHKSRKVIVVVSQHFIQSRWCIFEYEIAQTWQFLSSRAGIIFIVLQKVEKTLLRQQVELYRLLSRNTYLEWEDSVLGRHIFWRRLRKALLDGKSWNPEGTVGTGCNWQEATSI
In short: (§1)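 HEK293 reporter cells stably co-transfected with the respective human TLR or NOD receptor plus NF-κB/AP-1-driven secreted alkaline phosphatase, kept in selection medium. About 10^5 cells/ml were incubated with graded concentrations of test compound in 384-well format. Supernatant sAP was read colorimetrically at 620 nm with an alkaline phosphatase-specific chromogen in detection medium.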

[2] = target: T1, Toll-like receptor 8 (Homo sapiens, UniProt Q9NR97); test: Agonist activity at human TLR8 stably expressed in HEK293 cells co-expressing secreted alkaline phosphatase assessed as NF-kappaB induction by liquid handler-assisted reporter gene assay; in short: as §1
T1 sequence (Q9NR97 whole entry): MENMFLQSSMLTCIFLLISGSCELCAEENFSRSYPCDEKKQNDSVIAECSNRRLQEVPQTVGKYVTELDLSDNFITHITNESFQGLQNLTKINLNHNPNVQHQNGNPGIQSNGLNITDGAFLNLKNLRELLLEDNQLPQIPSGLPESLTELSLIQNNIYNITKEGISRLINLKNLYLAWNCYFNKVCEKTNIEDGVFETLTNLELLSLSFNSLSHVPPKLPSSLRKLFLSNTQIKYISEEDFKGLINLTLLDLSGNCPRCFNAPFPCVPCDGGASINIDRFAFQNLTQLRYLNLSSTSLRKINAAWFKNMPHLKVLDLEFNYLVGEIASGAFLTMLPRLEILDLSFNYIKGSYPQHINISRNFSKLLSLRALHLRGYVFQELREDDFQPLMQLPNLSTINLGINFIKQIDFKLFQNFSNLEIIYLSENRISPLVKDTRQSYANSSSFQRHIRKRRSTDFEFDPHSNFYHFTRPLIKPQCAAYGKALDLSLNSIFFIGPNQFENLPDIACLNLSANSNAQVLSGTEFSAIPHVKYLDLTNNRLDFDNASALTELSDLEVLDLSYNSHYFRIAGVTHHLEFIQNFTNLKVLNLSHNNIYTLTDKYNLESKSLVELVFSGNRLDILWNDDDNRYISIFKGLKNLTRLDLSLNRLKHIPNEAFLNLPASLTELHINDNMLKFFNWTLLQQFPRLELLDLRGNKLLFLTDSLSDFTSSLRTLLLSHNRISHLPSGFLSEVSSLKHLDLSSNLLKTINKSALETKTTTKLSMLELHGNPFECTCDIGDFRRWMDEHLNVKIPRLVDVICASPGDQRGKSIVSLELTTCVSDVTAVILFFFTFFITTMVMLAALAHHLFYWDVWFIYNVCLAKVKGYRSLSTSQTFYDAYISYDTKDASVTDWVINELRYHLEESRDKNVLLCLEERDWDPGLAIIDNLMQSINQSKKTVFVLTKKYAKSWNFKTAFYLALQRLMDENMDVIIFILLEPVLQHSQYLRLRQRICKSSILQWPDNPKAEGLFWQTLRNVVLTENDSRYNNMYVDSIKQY

[3] = target: T2, Toll-like receptor 9 (Homo sapiens) (UniProt Q9NR96); test: Agonist activity at human TLR9 stably expressed in HEK293 cells co-expressing secreted alkaline phosphatase assessed as NF-kappaB induction by liquid handler-assisted reporter gene assay; in short: as §1
T2 sequence (whole entry): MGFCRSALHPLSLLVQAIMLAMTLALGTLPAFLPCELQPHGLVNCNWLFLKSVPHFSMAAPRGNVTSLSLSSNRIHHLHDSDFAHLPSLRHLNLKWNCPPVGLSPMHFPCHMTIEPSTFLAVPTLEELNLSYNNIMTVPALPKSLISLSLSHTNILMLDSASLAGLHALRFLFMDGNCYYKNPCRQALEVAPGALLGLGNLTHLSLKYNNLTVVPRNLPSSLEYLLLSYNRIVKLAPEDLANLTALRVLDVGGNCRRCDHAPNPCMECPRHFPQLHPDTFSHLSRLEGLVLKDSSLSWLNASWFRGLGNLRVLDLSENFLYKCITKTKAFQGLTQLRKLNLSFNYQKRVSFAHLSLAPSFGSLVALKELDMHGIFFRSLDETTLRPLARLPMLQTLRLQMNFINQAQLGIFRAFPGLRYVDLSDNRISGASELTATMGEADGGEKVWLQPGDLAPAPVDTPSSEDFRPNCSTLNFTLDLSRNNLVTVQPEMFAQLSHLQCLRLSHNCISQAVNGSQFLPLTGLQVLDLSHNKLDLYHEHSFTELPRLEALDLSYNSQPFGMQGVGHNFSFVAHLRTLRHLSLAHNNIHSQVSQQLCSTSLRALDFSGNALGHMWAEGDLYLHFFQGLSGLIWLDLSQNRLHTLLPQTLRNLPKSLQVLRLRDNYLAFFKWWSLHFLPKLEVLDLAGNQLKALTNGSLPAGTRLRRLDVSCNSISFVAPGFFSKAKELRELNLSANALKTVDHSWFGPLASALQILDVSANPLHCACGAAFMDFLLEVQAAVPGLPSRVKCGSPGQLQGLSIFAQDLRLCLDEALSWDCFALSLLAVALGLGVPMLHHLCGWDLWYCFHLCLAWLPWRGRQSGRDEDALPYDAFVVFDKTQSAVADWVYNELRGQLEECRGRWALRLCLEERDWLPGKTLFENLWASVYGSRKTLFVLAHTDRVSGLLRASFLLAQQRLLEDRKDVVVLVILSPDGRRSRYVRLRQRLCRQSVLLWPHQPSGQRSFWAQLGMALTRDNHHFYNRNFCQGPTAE

Row | Activity [1] | EC50 [2] | Activity [3] | Structure (SMILES)
1 | inactive | Not Active | inactive | CCCCCn1c(N)nc2c(Cl)cccc21
2 | inactive | Not Active | inactive | CCCCCn1c(N)nc2cnccc21
3 | inactive | Not Active | inactive | CCCCCn1c(N)nc2c(F)cccc21
4 | inactive | Not Active | inactive | CCCCCn1c(N)nc2ccncc21
5 | inactive | Not Active | inactive | CCCCCn1c(N)nc2c([N+](=O)[O-])cccc21
6 | inactive | Not Active | inactive | CCCCCn1c(N)nc2c(Cc3ccccc3)cccc21
7 | inactive | Not Active | inactive | CCCCCn1c(N)nc2c(Br)cccc21
8 | inactive | – | inactive | CCCCCn1c(N)nc2c(C)cccc21
9 | inactive | Not Active | inactive | CCCCCn1c(N)nc2c(C(F)(F)F)cccc21
10 | inactive | Not Active | inactive | CCCCCn1c(N)nc2c(-c3ccccc3)cccc21
11 | inactive | Not Active | inactive | CCCCCn1c(N)nc2ncccc21

Further lines, the compound ahead of its results:

Row | Structure (SMILES) | Activity [1] | EC50 [2] | Activity [3]
12 | CCCCOC(=O)n1c(N)nc2ccccc21 | inactive | Not Active | inactive
13 | CCCCCn1c(N)nc2ccc3ccccc3c21 | inactive | Not Active | inactive
14 | CCCCC1(O)C(N)=Nc2ccccc21 (configuration not stated) | inactive | Not Active | inactive
15 | Nc1nc2ccccc2n1Cc1ccccc1 | inactive | Not Active | inactive
16 | CCCCCn1c(N)nc2cccnc21 | inactive | Not Active | inactive
17 | CCCCCn1c(N)nc2c(OCc3ccccc3)cccc21 | inactive | Not Active | inactive
18 | NCc1cccc(Cn2c(N)nc3ccccc32)c1 | inactive | Not Active | inactive
19 | CCCCC1C(N)=Nc2ccccc21.Cl (configuration not stated) | inactive | ND(Unstable) | inactive
20 | CCCCCn1c(NC(C)=O)nc2ccccc21 | inactive | Not Active | inactive
21 | CCCCCn1c(N)nc2cc3ccccc3cc21 | inactive | Not Active | inactive
